Source: ChEMBL document CHEMBL3797149, “1-Sulfonyl-6-Piperazinyl-7-Azaindoles as potent and pseudo-selective 5-HT6 receptor antagonists” (Bioorg Med Chem Lett, 2016)
Calls of active or inactive are those of the source. The rule behind the calls is not given here.

How the values were obtained:
[1] = target: T1, D(2) dopamine receptor (Homo sapiens, UniProt P14416); experiment: Displacement of [3H]NMSP from human dopamine D2S receptor expressed in CHO cell membrane incubated for 1 hr by scintillation counting method; assay type: cell membranes
Outline: (§1)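 Competition binding: [3H]-LSD displacement for 5-HT6 and [3H]-NMSP displacement for D2. Eight compound concentrations, 5 × 10^-6 to 5 × 10^-13 M, each tested in triplicate. Affinity is reported as Ki.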

[2] = tested on: CHO; experiment: Selectivity ratio of Ki for human dopamine D2S receptor expressed in CHO cell membrane to Ki for human 5HT6 receptor in HEK293 cell membrane; assay type: cell-based
Outline: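 Ki values come from in-house competition binding: [3H]-LSD displacement at 5-HT6 and [3H]-NMSP displacement at D2. Compounds were tested at eight concentrations from 5×10^-6 to 5×10^-13 M in triplicate. The ratio is D2 Ki divided by 5-HT6 Ki.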

[3] = target: T2, 5-hydroxytryptamine receptor 6 (Homo sapiens, UniProt P50406); experiment: Displacement of [3H]LSD from human 5HT6 receptor in HEK293 cell membrane incubated for 1 hr by scintillation counting method; assay type: cell membranes; outline: as §1
[4] = Kinetic solubility in sorensen buffer at pH 7.4 incubated for 1 hr by UV-Visible spectrophotometry; assay type: physicochemical; conditions: read-out: Kinetic_solubility
[5] = target: 5-hydroxytryptamine receptor 1B (Rattus norvegicus) (UniProt P28564); experiment: Displacement of [125I]CYP from 5HT1B receptor in rat cerebral cortex at 1 uM incubated for 120 mins by scintillation counting method relative to control; assay type: tissue-based
Outline: (§2)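 Tested at a single concentration in a contract panel of 106 neurotransmitter receptors, transporters and ion channels. Read-out is percent radioligand displacement.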

[6] = target: T1, D(2) dopamine receptor; experiment: Displacement of [3H]methyl-spiperone from human recombinant dopamine D2S receptor expressed in HEK293 cells at 1 uM incubated for 60 mins by scintillation counting method relative to control; assay type: cell-based
Outline: (§3)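 Single-point screen at 1 µM (final) within a 106-target panel of neurotransmitter receptors, transporters and ion channels. Read-out is % radioligand displacement.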

[7] = target: Cytochrome P450 2D6 (Homo sapiens, UniProt P10635); experiment: Inhibition of human recombinant CYP2D6 using AMMC as substrate incubated for 45 mins by fluorescence analysis in presence of NADPH; assay type: ADME
[8] = target: D(3) dopamine receptor (Homo sapiens) (UniProt P35462); experiment: Displacement of [3H]methyl-spiperone from human recombinant dopamine D3 receptor expressed in CHO cells at 1 uM incubated for 60 mins by scintillation counting method relative to control; assay type: cell-based; outline: as §2
[9] = Passive permeability of compound after 4 hrs by sink-PAMPA assay; assay type: ADME; conditions: read-out: permeability
[10] = target: Cytochrome P450 3A4 (Homo sapiens, UniProt P08684); experiment: Inhibition of human recombinant CYP3A4 using 7-benzyloxy-trifluoromethylcoumarin as substrate incubated for 30 mins by fluorescence analysis in presence of NADPH; assay type: ADME
[11] = target: T2, 5-hydroxytryptamine receptor 6; experiment: Displacement of [3H]LSD from human recombinant 5HT6 receptor expressed in CHO cells at 1 uM incubated for 120 mins by scintillation counting method relative to control; assay type: cell-based; outline: as §3
[12] = tested on: Mus musculus; experiment: Procognitive effect in CD1 mouse assessed as reversal of scopolamine-induced amnesia by measuring time spent in open arm in acquisition phase at 0.3 to 10 mg/kg, sc pretreated for 10 mins followed by scopolamine injection measured after 30 mins by elevated […] maze test; assay type: functional, organism-based
Outline: (§4)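 Elevated plus maze in mice. Test article is given subcutaneously, then scopolamine 10 min later. In the acquisition phase (T1), open-arm time % ([open/(open+enclosed)]×100) and transfer latency to the enclosed arm are recorded. Retention phase (T2) follows 24 h later. n = 13–15 per group; data shown as mean ± SEM and median.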

[13] = tested on: Mus musculus; experiment: Procognitive effect in CD1 mouse assessed as reversal of scopolamine-induced amnesia by measuring time spent in open arm in retention phase at 0.3 to 10 mg/kg, sc pretreated for 10 mins followed by scopolamine injection measured after 24 hrs by elevated […] maze test; assay type: functional, organism-based; outline: as §4

T2 sequence (P50406 whole entry): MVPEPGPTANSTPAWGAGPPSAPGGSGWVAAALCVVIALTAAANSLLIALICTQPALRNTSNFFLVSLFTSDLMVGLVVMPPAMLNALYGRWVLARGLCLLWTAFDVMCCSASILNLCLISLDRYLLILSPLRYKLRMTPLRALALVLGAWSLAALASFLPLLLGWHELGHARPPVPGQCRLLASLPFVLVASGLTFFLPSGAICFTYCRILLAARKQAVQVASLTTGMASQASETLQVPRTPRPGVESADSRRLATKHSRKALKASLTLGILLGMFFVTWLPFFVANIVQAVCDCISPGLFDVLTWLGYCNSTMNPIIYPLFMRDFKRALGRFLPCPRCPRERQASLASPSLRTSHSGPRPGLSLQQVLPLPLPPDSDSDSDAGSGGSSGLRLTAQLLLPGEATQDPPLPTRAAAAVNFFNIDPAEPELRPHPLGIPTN
T1 sequence (P14416 whole entry): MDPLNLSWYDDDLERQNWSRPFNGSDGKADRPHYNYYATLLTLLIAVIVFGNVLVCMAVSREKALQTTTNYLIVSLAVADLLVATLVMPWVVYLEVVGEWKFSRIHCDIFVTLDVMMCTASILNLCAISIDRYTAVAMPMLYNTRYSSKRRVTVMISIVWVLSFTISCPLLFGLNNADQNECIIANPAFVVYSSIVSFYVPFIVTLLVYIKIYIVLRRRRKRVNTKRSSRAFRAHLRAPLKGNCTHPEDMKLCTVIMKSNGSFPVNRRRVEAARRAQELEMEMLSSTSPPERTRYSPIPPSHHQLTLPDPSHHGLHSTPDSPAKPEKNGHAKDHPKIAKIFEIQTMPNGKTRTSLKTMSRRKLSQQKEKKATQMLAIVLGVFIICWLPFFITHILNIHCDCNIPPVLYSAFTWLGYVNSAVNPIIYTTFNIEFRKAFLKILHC
Sequence of 5-hydroxytryptamine receptor 1B (Rattus norvegicus) (P28564 whole entry): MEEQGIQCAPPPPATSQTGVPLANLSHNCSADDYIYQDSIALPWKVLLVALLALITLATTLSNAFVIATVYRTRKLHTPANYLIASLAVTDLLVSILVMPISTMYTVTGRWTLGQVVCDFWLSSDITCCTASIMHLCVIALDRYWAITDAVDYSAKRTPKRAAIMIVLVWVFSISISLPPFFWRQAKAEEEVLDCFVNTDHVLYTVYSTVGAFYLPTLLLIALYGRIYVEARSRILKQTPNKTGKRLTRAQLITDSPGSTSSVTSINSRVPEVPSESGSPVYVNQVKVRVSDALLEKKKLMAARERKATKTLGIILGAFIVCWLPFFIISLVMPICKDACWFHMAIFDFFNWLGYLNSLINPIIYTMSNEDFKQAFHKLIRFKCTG
Sequence of Cytochrome P450 2D6 (P10635 whole entry): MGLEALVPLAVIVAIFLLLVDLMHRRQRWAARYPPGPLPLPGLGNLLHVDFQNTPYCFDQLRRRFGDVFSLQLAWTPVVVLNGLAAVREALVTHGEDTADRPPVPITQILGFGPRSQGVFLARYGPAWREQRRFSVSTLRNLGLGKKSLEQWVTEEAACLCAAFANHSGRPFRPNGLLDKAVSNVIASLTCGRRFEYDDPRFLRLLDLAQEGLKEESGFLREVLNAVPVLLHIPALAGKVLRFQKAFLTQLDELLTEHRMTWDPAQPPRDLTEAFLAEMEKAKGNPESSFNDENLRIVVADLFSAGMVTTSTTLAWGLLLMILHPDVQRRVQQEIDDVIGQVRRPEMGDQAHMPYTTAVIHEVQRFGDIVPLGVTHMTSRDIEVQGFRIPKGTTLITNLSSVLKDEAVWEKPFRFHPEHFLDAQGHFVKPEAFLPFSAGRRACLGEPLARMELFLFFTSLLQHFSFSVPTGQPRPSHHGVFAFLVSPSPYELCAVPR
Sequence of D(3) dopamine receptor (Homo sapiens) (P35462 whole entry): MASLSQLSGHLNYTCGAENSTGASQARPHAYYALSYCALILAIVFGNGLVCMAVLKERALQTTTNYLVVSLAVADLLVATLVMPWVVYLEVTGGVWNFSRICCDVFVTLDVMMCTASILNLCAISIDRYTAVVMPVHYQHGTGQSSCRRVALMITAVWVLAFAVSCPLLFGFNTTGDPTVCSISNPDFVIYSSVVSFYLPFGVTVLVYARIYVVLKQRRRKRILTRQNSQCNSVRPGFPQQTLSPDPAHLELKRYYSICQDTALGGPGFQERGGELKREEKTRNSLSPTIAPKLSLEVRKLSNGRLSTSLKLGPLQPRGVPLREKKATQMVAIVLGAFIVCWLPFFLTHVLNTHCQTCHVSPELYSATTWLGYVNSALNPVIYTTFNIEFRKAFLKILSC
Sequence of Cytochrome P450 3A4 (P08684 whole entry): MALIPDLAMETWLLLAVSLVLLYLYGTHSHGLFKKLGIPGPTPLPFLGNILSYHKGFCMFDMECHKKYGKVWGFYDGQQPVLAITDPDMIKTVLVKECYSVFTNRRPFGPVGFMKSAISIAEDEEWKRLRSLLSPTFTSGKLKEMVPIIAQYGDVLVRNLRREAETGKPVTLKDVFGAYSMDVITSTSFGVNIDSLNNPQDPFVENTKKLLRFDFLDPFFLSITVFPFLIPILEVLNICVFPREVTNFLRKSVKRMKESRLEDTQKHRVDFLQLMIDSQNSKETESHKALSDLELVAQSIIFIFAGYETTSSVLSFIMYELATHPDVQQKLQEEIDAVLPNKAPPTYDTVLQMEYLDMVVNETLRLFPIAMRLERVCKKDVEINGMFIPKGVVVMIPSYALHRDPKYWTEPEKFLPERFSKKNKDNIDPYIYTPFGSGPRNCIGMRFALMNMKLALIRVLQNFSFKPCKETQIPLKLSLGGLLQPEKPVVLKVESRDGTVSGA

SMILES | Ki [1] | Ratio Ki [2] | Ki [3] | further results
CC(C)S(=O)(=O)n1ccc2c(-c3ccc(C(F)(F)F)cc3)cc(N3CCN(C)CC3)nc21 | 25 nM | 4 | 6 nM | 
CC(C)CS(=O)(=O)n1ccc2c(-c3ccc(OCc4ccccc4)cc3)cc(N3CCN(C)CC3)nc21 | 86 nM | 0.3 | 290 nM | 
CC(C)CS(=O)(=O)n1ccc2c(-c3ccccc3)cc(N3CCN(C)CC3)nc21 | 547 nM | 35 | 16 nM | 
CC(C)CS(=O)(=O)n1ccc2c(-c3ccc(C(F)(F)F)cc3)cc(N3CCN(C)CC3)nc21.O=S(=O)(O)O |  |  |  | solubility kinetic at 1 h [4]: 10 µg/mL
COCCS(=O)(=O)n1ccc2c(-c3ccc(C(F)(F)F)cc3)cc(N3CCN(C)CC3)nc21 | 52 nM | 6 | 8 nM | 
CC(C)CS(=O)(=O)n1ccc2c(-c3ccc(C(F)(F)F)cc3)cc(N3CCNCC3)nc21 | 1700 nM |  | 3 nM | inhibition [5]: 72%; inhibition [6]: 60%; IC50 [7]: > 10000 nM; inhibition [8]: 94%; Papp at 4 h [9]: 92 ×10⁻⁶ cm/s; IC50 [10]: < 1100 nM; inhibition [11]: 100%
CN1CCN(c2cc(-c3ccc(C(F)(F)F)cc3)c3ccn(S(=O)(=O)C4CCOCC4)c3n2)CC1 | > 2000 nM | > 285 | 7 nM | 
CC(C)CS(=O)(=O)n1ccc2c(-c3cccc(C(F)(F)F)c3)cc(N3CCN(C)CC3)nc21 | 630 nM | 13 | 48 nM | 
CN1CCN(c2cc(-c3ccc(C(F)(F)F)cc3)c3ccn(S(C)(=O)=O)c3n2)CC1 | 1230 nM | 22 | 54 nM | 
CC(C)CS(=O)(=O)n1ccc2c(-c3ccc(C#N)cc3)cc(N3CCN(C)CC3)nc21 | 205 nM | 29 | 7 nM | 
CC(C)CS(=O)(=O)n1ccc2c(-c3ccc(C(F)(F)F)cc3)cc(N3CCN(C)CC3)nc21.O=C(O)CC(O)(CC(=O)O)C(=O)O |  |  |  | solubility kinetic at 1 h [4]: 14 µg/mL
CN1CCN(c2cc(-c3ccc(C(F)(F)F)cc3)c3ccn(S(=O)(=O)C4CCCCC4)c3n2)CC1 | > 2000 nM | > 133 | 15 nM | 
CC(C)CS(=O)(=O)n1ccc2c(-c3cccnc3)cc(N3CCN(C)CC3)nc21 | > 2000 nM | > 55 | 36 nM | 
CC(C)CS(=O)(=O)n1ccc2c(-c3ccc(C(=O)N(C)C)cc3)cc(N3CCN(C)CC3)nc21 | > 2000 nM |  | > 2000 nM | 
Cc1cc(-c2cc(N3CCN(C)CC3)nc3c2ccn3S(=O)(=O)CC(C)C)c(C)s1 | 640 nM | 53 | 12 nM | 
CC(C)CS(=O)(=O)n1ccc2c(-c3ccc(C(F)(F)F)cc3)cc(N3CCN(C)CC3)nc21 |  | 80 |  | Activity [12]: Active; Activity [13]: Active
CC(C)CS(=O)(=O)n1ccc2c(-c3cnn(C)c3)cc(N3CCN(C)CC3)nc21 | > 2000 nM | > 23 | 87 nM | 
CC(C)CS(=O)(=O)n1ccc2c(-c3ccc(O)cc3)cc(N3CCN(C)CC3)nc21 | 108 nM | 5 | 22 nM | 
Cc1noc(C)c1-c1cc(N2CCN(C)CC2)nc2c1ccn2S(=O)(=O)CC(C)C | > 2000 nM | > 15 | 129 nM | 
COc1ccc(-c2cc(N3CCN(C)CC3)nc3c2ccn3S(=O)(=O)CC(C)C)cc1 | 22 nM | 9 | 2 nM | 
CC(C)CS(=O)(=O)n1ccc2c(-c3ccc4[nH]ccc4c3)cc(N3CCN(C)CC3)nc21 | 382 nM | 76 | 5 nM | 
CC(C)CS(=O)(=O)n1ccc2c(-c3ccc(C(F)(F)F)cc3)cc(N3CCN(C)CC3)nc21.Cl |  |  |  | solubility kinetic at 1 h [4]: 14 µg/mL
CC(C)CS(=O)(=O)n1ccc2c(-c3ccccc3C(F)(F)F)cc(N3CCN(C)CC3)nc21 | 113 nM | 5 | 24 nM | 
CCc1ccc(-c2cc(N3CCN(C)CC3)nc3c2ccn3S(=O)(=O)CC(C)C)cc1 | 614 nM | 56 | 11 nM | 
CC(C)CS(=O)(=O)n1ccc2c(-c3ccc(C(F)(F)F)cc3)cc(N3CCN(C)CC3)nc21.O=C(O)/C=C/C(=O)O |  |  |  | solubility kinetic at 1 h [4]: 20 µg/mL
Br.CC(C)CS(=O)(=O)n1ccc2c(-c3ccc(C(F)(F)F)cc3)cc(N3CCN(C)CC3)nc21 |  |  |  | solubility kinetic at 1 h [4]: 65 µg/mL
CC(C)CS(=O)(=O)n1ccc2c(-c3ccc(C(F)(F)F)cc3)cc(N3CCN(C)CC3)nc21.O=C(O)C(O)C(O)C(=O)O |  |  |  | solubility kinetic at 1 h [4]: 11 µg/mL
CC(C)CS(=O)(=O)n1ccc2c(-c3ccc(=O)[nH]c3)cc(N3CCN(C)CC3)nc21 | > 2000 nM | > 8 | 231 nM | 
